Assay results taken from ChEMBL document CHEMBL3351402, “An efficient synthesis and biological screening of benzofuran and benzo[d]isothiazole derivatives for Mycobacterium tuberculosis DNA GyrB inhibition” (Bioorg Med Chem, 2014).
pIC50: −log10 of the molar value. Values after ≈ are worked out from the molar mass of the structure shown.

Legend:
[1] = test system: Mycobacterium tuberculosis; test: Antimicrobial activity against Mycobacterium tuberculosis H37Rv after 7 days by MABA assay; assay type: functional; details: 168 h
How it was run: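 M. tuberculosis H37Rv inoculum from fresh LJ medium, resuspended in 7H9 broth (0.1% casitone, 0.5% glycerol, OADC), adjusted to McFarland No. 1 and diluted 1:20. Serial two-fold drug dilutions in 7H9-S. Drug-free and sterile controls. Incubated 7 days at 37 °C, then Alamar blue added and plates re-incubated overnight. MIC = lowest concentration preventing the blue-to-pink change.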

DNA gyrase subunit B = DNA gyrase subunit B (Mycobacterium smegmatis, UniProt P0C559); test: Inhibition of purified Mycobacterium smegmatis GyrB at 50 to 100 uM after 100 mins by ATPase assay; design: species or system Mycolicibacterium smegmatis
[2] = biological target: DNA gyrase subunit A/DNA gyrase subunit B (Mycobacterium tuberculosis (strain ATCC 25618 / H37Rv), UniProt P9WG45+P9WG47); test: Inhibition of Mycobacterium tuberculosis DNA gyrase using relaxed pBR322 as substrate after 30 mins by supercoiling assay
[3] = Cytotoxicity against mouse RAW264.7 cells assessed as reduction in cell viability at 100 uM after 72 hrs by MTT assay; assay type: cell-based; details: read-out: INH
How it was run: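 RAW 264.7 mouse macrophages exposed to compound at 100 µM for 72 h. Viability measured by MTT conversion to formazan, with absorbance at 560 nm after 10 min incubation. Reported as percent inhibition.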

[4] = biological target: DNA gyrase subunit B (Mycobacterium smegmatis) (UniProt P0C559); test: Inhibition of purified Mycobacterium smegmatis GyrB ATPase activity at 50 to 100 uM after 100 mins by ATPase assay; details: Mycolicibacterium smegmatis
How it was run: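 M. smegmatis GyrB expressed in BL21(DE3)pLysS, IPTG-induced (0.1 mM final), then Ni-NTA purified. Started with MgCl2, 100 min at room temperature. Released phosphate read at 635 nm.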

[5] = biological target: DNA gyrase subunit A/DNA gyrase subunit B (Mycobacterium tuberculosis (strain ATCC 25618 / H37Rv)) (UniProt P9WG45+P9WG47); test: Binding affinity to Mycobacterium tuberculosis DNA gyrase by differential scanning fluorimetry
How it was run: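 Thermal shift assay with native GyrB protein. Reaction of 15 µL: assay buffer (50 mM Tris pH 7.4, 1 mM EDTA, 5 mM DTT), GyrB protein (1.5 mg/mL) and Sypro orange dye (1:100). Heated stepwise from 25 °C to 100 °C at 0.6 °C/min. Tm read from dye fluorescence. Shift in Tm of the ligand complex compared with the native protein Tm.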

DNA gyrase subunit B (Mycobacterium smegmatis), sequence (P0C559 2-675 limits assumed): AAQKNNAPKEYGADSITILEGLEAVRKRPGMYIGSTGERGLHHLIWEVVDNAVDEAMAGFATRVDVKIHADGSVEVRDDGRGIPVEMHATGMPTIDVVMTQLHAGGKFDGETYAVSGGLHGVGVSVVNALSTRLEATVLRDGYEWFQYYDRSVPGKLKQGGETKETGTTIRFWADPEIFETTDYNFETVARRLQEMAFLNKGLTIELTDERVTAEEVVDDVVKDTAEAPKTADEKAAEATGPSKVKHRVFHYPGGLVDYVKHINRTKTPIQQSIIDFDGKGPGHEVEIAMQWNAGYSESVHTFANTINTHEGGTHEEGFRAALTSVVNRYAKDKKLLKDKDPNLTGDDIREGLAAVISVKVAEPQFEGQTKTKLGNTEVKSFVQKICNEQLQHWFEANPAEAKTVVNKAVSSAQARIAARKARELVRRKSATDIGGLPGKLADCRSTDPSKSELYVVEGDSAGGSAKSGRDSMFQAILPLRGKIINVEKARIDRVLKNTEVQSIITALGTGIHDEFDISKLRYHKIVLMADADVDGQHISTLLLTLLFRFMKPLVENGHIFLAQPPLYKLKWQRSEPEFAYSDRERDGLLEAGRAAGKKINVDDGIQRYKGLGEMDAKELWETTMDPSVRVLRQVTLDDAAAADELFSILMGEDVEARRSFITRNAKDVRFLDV
DNA gyrase subunit B, sequence (P0C559 whole entry): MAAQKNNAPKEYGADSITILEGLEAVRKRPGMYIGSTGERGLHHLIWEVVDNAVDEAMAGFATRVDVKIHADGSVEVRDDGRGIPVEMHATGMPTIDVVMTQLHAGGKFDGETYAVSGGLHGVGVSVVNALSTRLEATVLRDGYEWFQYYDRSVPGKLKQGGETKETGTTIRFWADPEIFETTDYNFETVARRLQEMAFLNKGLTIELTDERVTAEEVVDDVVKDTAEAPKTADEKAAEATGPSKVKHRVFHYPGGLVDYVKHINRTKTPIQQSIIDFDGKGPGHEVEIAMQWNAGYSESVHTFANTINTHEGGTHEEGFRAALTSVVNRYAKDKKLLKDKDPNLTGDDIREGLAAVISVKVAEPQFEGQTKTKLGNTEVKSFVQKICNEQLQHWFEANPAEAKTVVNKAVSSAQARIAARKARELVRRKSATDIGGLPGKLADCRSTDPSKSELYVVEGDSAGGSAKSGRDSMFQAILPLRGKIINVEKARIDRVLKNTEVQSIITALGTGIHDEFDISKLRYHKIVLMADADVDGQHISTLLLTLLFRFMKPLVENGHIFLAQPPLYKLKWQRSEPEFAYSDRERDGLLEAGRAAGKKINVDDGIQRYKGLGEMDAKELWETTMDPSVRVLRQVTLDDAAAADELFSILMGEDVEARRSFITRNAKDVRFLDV
DNA gyrase subunit A/DNA gyrase subunit B, sequence (P9WG45 whole entry): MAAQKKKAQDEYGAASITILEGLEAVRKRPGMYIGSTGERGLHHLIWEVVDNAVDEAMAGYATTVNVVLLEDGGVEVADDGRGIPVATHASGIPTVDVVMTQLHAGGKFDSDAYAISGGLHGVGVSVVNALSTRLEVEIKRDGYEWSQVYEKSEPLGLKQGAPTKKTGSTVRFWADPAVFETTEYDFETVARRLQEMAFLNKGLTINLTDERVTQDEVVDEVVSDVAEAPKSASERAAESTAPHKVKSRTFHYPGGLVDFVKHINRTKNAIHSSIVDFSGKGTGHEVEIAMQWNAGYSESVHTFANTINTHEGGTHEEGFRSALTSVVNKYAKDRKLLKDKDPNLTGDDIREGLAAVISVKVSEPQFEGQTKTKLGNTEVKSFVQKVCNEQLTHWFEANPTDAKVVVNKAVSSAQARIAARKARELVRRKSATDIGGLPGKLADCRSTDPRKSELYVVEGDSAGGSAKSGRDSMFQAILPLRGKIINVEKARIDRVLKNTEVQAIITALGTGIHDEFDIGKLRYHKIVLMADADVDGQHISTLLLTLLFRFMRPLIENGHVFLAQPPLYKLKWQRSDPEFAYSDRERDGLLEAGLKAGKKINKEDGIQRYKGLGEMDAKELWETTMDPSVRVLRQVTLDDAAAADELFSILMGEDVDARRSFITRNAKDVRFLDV
DNA gyrase subunit A/DNA gyrase subunit B, sequence (P9WG47 whole entry): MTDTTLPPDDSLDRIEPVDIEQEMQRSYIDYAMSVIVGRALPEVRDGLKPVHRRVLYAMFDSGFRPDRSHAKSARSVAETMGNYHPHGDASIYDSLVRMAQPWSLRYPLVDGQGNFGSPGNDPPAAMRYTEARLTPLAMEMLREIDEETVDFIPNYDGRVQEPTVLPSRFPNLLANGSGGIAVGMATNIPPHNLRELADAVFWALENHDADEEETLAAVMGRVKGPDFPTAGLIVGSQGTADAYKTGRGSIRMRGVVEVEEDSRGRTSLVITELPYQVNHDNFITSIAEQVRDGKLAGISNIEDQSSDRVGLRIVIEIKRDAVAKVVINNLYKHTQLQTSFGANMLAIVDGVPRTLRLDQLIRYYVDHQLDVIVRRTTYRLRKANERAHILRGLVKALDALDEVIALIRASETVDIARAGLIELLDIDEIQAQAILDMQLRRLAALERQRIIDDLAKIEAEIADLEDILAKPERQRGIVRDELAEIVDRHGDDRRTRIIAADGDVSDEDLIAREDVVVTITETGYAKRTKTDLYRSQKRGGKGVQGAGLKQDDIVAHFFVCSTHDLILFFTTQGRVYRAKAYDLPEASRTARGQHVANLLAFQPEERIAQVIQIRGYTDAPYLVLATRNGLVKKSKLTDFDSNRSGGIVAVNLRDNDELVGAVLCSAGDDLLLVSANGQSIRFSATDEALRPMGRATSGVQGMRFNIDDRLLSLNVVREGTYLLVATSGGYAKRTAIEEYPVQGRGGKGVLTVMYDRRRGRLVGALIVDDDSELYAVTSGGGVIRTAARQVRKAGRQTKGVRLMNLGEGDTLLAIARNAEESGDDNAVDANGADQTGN

| SMILES | MIC [1] [µM] | pIC50 (DNA gyrase subunit B) | pIC50 [2] | cytotoxicity at 72 h, 100 µM [3] [%] | inhibition [4] [%] | Tm [5] [°C] |
| --- | --- | --- | --- | --- | --- | --- |
| CC1COc2c(N3CCN(C)CC3)c(F)cc3c(=O)c(C(=O)O)cn1c23 (stereo not given) [OFLOXACIN] | 2.16 (≈ 0.781 µg/mL) | – | – | – | – | – |
| O=C(Nc1ccccc1)N1CCN(c2nsc3ccccc23)CC1 | 68.9 (≈ 23.3 µg/mL) | 4.70 | 5.34 | 27 | – | – |
| CCOC(=O)c1cc2cc(N3CCN(C(=S)Nc4ccc(OC)cc4)CC3)ccc2o1 | 16.2 (≈ 7.14 µg/mL) | 4.61 | 4.70 | 20.6 | – | – |
| O=C(NCc1ccccc1)N1CCN(c2nsc3ccccc23)CC1 | 1.9 (≈ 0.67 µg/mL) | 5.63 | 5.93 | 30.2 | > 60 | – |
| O=C(Nc1ccc([N+](=O)[O-])cc1)N1CCN(c2nsc3ccccc23)CC1 | 28.5 (≈ 10.9 µg/mL) | 4.57 | 4.91 | 20.9 | – | – |
| CCOC(=O)c1cc2cc(N3CCN(C(=S)Nc4ccc(Cl)cc4)CC3)ccc2o1 | 16.1 (≈ 7.13 µg/mL) | 4.45 | 4.88 | 30 | – | – |
| COc1ccc(NC(=O)N2CCN(c3nsc4ccccc34)CC2)cc1 | 14.7 (≈ 5.42 µg/mL) | 4.58 | 4.91 | 37.6 | – | – |
| CCOC(=O)c1cc2cc(N3CCN(C(=S)NCc4ccc(Cl)cc4)CC3)ccc2o1 | 62 (≈ 28.4 µg/mL) | 4.52 | 4.95 | 41.5 | – | – |
| CCOC(=O)c1cc2cc(N3CCN(C(=S)NCc4ccccc4)CC3)ccc2o1 | 33.9 (≈ 14.4 µg/mL) | 4.69 | 5.04 | 45.8 | – | – |
| S=C(Nc1ccccc1)N1CCN(c2nsc3ccccc23)CC1 | 15.2 (≈ 5.4 µg/mL) | 5.04 | 5.41 | 39.3 | > 60 | – |
| S=C(NCc1ccc(Cl)cc1)N1CCN(c2nsc3ccccc23)CC1 | 6.82 (≈ 2.75 µg/mL) | 4.95 | 5.36 | 25.9 | – | – |
| CCOC(=O)c1cc2cc(N3CCN(C(=O)Nc4ccc([N+](=O)[O-])cc4)CC3)ccc2o1 | 16.3 (≈ 7.15 µg/mL) | 5.29 | 5.53 | 19.6 | > 60 | – |
| S=C(Nc1ccc(Cl)cc1)N1CCN(c2nsc3ccccc23)CC1 | 3.51 (≈ 1.37 µg/mL) | 5.03 | 5.38 | 44.2 | > 60 | – |
| CCOC(=O)c1cc2cc(N3CCN(C(=O)NCc4ccccc4)CC3)ccc2o1 | 35.5 (≈ 14.4 µg/mL) | 5.36 | 5.51 | 40.9 | > 60 | – |
| O=C(NCc1ccc(Cl)cc1)N1CCN(c2nsc3ccccc23)CC1 | 14.1 (≈ 5.46 µg/mL) | 5.16 | 5.45 | 29.1 | > 60 | – |
| O=[N+]([O-])c1ccc(NC(=S)N2CCN(c3nsc4ccccc34)CC2)cc1 | 13.7 (≈ 5.48 µg/mL) | 5.74 | 6.08 | 27.6 | > 60 | – |

| SMILES | MIC [1] [µM] | pIC50 (DNA gyrase subunit B) | pIC50 [2] | cytotoxicity at 72 h, 100 µM [3] [%] | inhibition [4] [%] | Tm [5] [°C] |
| --- | --- | --- | --- | --- | --- | --- |
| S=C(NCc1ccccc1)N1CCN(c2nsc3ccccc23)CC1 | 14.7 (≈ 5.42 µg/mL) | 4.34 | < 4.60 | 19.1 | – | – |
| CC[C@@H](CO)NCCN[C@@H](CC)CO [ETHAMBUTOL] | 0.66 (≈ 0.135 µg/mL) | – | – | – | – | – |
| CCOC(=O)c1cc2cc(N3CCN(C(=O)Nc4ccc(OC)cc4)CC3)ccc2o1 | 4.24 (≈ 1.8 µg/mL) | 5.09 | 5.13 | 19.9 | > 60 | – |
| CO[C@H]1/C=C/O[C@@]2(C)Oc3c(C)c(O)c4c(O)c(c(/C=N/N5CCN(C)CC5)c(O)c4c3C2=O)NC(=O)/C(C)=C\C=C\[C@H](C)[C@H](O)[C@@H](C)[C@@H](O)[C@@H](C)[C@H](OC(C)=O)[C@@H]1C [RIFAMPIN] | 0.23 (≈ 0.189 µg/mL) | – | – | – | – | – |
| COc1ccc(NC(=S)N2CCN(c3nsc4ccccc34)CC2)cc1 | 3.54 (≈ 1.36 µg/mL) | 5.54 | 5.98 | 19 | > 60 | – |
| CCOC(=O)c1cc2cc(N3CCN(C(=S)Nc4ccccc4)CC3)ccc2o1 | 35.3 (≈ 14.4 µg/mL) | 4.81 | 5.14 | 22.9 | – | – |
| NNC(=O)c1ccncc1 [ISONIAZID] | 0.66 (≈ 0.0905 µg/mL) | – | – | – | – | – |
| CCOC(=O)c1cc2cc(N3CCN(C(=O)Nc4ccccc4)CC3)ccc2o1 | 92.6 (≈ 36.4 µg/mL) | 4.77 | 5.15 | 21.3 | – | – |
| CCOC(=O)c1cc2cc(N3CCN(C(=O)Nc4ccc(Cl)cc4)CC3)ccc2o1 | 16.8 (≈ 7.17 µg/mL) | 4.68 | 4.74 | 19.2 | – | – |
| CCOC(=O)c1cc2cc(N3CCN(C(=O)Nc4ccc(C(C)=O)cc4)CC3)ccc2o1 | 83.5 (≈ 36.4 µg/mL) | 5.10 | 5.45 | 21.6 | > 60 | – |
| CCOC(=O)c1cc2cc(N3CCN(C(=S)Nc4ccc([N+](=O)[O-])cc4)CC3)ccc2o1 | 62.6 (≈ 28.4 µg/mL) | 4.89 | 4.98 | 25.8 | > 60 | – |
| CC(=O)c1ccc(NC(=O)N2CCN(c3nsc4ccccc34)CC2)cc1 | 28.7 (≈ 10.9 µg/mL) | 4.53 | 5.02 | 20.2 | – | – |
| CCOC(=O)c1cc2cc(N3CCN(C(=S)Nc4ccc(C(C)=O)cc4)CC3)ccc2o1 | 31.5 (≈ 14.2 µg/mL) | 4.56 | 4.77 | 21.2 | – | – |
| CCOC(=O)c1cc2cc(N3CCN(C(=O)NCc4ccc(Cl)cc4)CC3)ccc2o1 | 64.6 (≈ 28.6 µg/mL) | 5.53 | 5.79 | 21.6 | > 60 | – |
| CC(=O)c1ccc(NC(=S)N2CCN(c3nsc4ccccc34)CC2)cc1 | 13.8 (≈ 5.48 µg/mL) | 4.96 | 5.08 | 40.7 | – | – |
| O=C(Nc1ccc(Cl)cc1)N1CCN(c2nsc3ccccc23)CC1 | 3.44 (≈ 1.28 µg/mL) | 5.75 | 6.38 | 20.3 | > 60 | 46.1 |
